Source: ChEMBL document CHEMBL3352730, “Synthesis and effects on cell viability of flavonols and 3-methyl ether derivatives on human leukemia cells” (Eur J Med Chem, 2014)
Calls of active or inactive are those of the source. The calls are words filed in the database; no cut-off is given here.

Columns and labels:
[1] = system: HL-60; assay: Induction of cell cycle arrest in human HL60 cells assessed as accumulation at S phase at 1 uM after 12 hrs by propidium iodide staining based flow cytometry (reference value: 14.7 +/- 0.3%); assay type: functional
[2] = system: HL-60; assay: Induction of cell cycle arrest in human HL60 cells assessed as accumulation at S phase at 10 uM after 12 hrs by propidium iodide staining based flow cytometry (reference value: 14.7 +/- 0.3%); assay type: functional
[3] = system: U-937; assay: Induction of cell cycle arrest in human U937 cells assessed as accumulation at S phase at 1 uM after 12 hrs by propidium iodide staining based flow cytometry (reference value: 20.5 +/- 0.8%); assay type: functional
[4] = system: U-937; assay: Induction of cell cycle arrest in human U937 cells assessed as accumulation at S phase at 10 uM after 12 hrs by propidium iodide staining based flow cytometry (reference value: 20.5 +/- 0.8%); assay type: functional
[5] = system: U-937; assay: Induction of cell cycle arrest in human U937 cells assessed as accumulation at S phase at 1 uM after 24 hrs by propidium iodide staining based flow cytometry (reference value: 18.6 +/- 0.3%); assay type: functional
[6] = system: HL-60; assay: Induction of cell cycle arrest in human HL60 cells assessed as accumulation at G2/M phase at 1 uM after 24 hrs by propidium iodide staining based flow cytometry (reference value: 22.5 +/- 0.9%); assay type: functional
[7] = system: HL-60; assay: Induction of cell cycle arrest in human HL60 cells assessed as accumulation at G2/M phase at 1 uM after 48 hrs by propidium iodide staining based flow cytometry (reference value: 17.9 +/- 0.7%); assay type: functional
[8] = system: HL-60; assay: Induction of apoptosis in human HL60 cells assessed as DNA fragmentation at 30 uM after 24 hrs by ethidium bromide staining based agarose gel electrophoresis method; assay type: functional, cell-based
In short: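 HL-60 cells were treated for 24 h. Genomic DNA was extracted, run on an agarose gel, stained with ethidium bromide and viewed under UV.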

[9] = system: HL-60; assay: Induction of apoptosis in human HL60 cells assessed as nuclear chromatin condensation at 30 uM after 24 hrs by Hoechst 33258 staining based fluorescence microscopy; assay type: functional, cell-based
In short: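 HL-60 cells were treated at 30 µM for 24 h, stained with Hoechst 33258, and scored for chromatin condensation by fluorescence microscopy.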

[10] = system: HL-60; assay: Induction of cell cycle arrest in human HL60 cells assessed as accumulation at subG1 phase at 3 uM after 12 hrs by propidium iodide staining based flow cytometry (reference value: 6.1 +/- 0.5%); assay type: functional
[11] = system: HL-60; assay: Induction of cell cycle arrest in human HL60 cells assessed as accumulation at subG1 phase at 10 uM after 12 hrs by propidium iodide staining based flow cytometry (reference value: 6.1 +/- 0.5%); assay type: functional
[12] = system: U-937; assay: Induction of cell cycle arrest in human U937 cells assessed as accumulation at subG1 phase at 3 uM after 12 hrs by propidium iodide staining based flow cytometry (reference value: 4.6 +/- 0.9%); assay type: functional
[13] = system: U-937; assay: Induction of cell cycle arrest in human U937 cells assessed as accumulation at G2/M phase at 10 uM after 12 hrs by propidium iodide staining based flow cytometry (reference value: 24.2 +/- 1.2%); assay type: functional
[14] = system: HL-60; assay: Induction of apoptosis in human HL60 cells assessed as pro-caspase-9 processing at 3 and 10 uM after 6 to 24 hrs by immunoblotting method; assay type: functional, cell-based
In short: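 Kinetic and dose-response immunoblots. Cells were treated, harvested at the indicated times, and probed with antibodies that detect both procaspase-8/-9 and their cleaved fragments.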

[15] = system: U-937; assay: Induction of apoptosis in human U937 cells assessed as pro-caspase-8 processing at 3 and 10 uM after 6 to 24 hrs by immunoblotting method; assay type: functional, cell-based
In short: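 Kinetic and dose-response experiment: cells were treated with the indicated concentrations and harvested at the indicated times. Pro-caspase-8 and -9 cleavage was detected by immunoblotting with antibodies that bind both the proenzyme and the cleaved fragments.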

[16] = system: U-937; assay: Induction of apoptosis in human U937 cells assessed as pro-caspase-9 cleavage by Western blotting method; assay type: functional, cell-based
In short: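 U937 cells exposed to increasing concentrations of the flavonol and harvested at 24 h. Lysates were immunoblotted with antibodies that detect both the pro-caspases and their cleaved forms.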

[17] = system: MOLT-3; assay: Induction of apoptosis in human MOLT3 cells assessed as reduction in pro-caspase-4 level by Western blotting method; assay type: functional, cell-based
In short: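 Cells were exposed to a range of compound concentrations and harvested at 24 h. Lysates were immunoblotted for caspase proforms and cleaved forms, and for Bcl-2 family proteins.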

[18] = system: U-937; assay: Induction of apoptosis in human U937 cells assessed as increase in caspase 3/7 activity using DEVD-pNA substrate at 10 uM after 24 hrs; assay type: functional, cell-based
In short: (§1)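 Cells were given 10 µM for 24 h. Lysates were assayed for cleavage of DEVD-pNA (caspase-3/7), IETD-pNA (caspase-8) and LEHD-pNA (caspase-9). Results are expressed as fold over control, from three independent experiments in triplicate.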

[19] = system: MOLT-3; assay: Induction of apoptosis in human MOLT3 cells assessed as increase in caspase 8 activity using IETD-pNA substrate at 10 uM after 24 hrs; assay type: functional, cell-based; in short: as §1
[20] = molecular target: MAP kinase p38 (Homo sapiens) (UniProt O15264+Q15759+Q16539+P53778); assay: Increase in p38 MAPK phosphorylation in human HL60 cells at 10 to 30 uM after 2 to 6 hrs by Western blotting method; assay type: cell-based; conditions: HL-60
In short: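 HL-60 cells were incubated for a time course. Extracts were immunoblotted with phospho-specific antibodies for ERK 1/2, JNK/SAPK and p38MAPK. Membranes were then stripped and reprobed for the total kinases as loading controls.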

[21] = system: HL-60; assay: Induction of apoptosis in human HL60 cells in presence of 10 uM MEK1/2 inhibitor PD98059 after 24 hrs by propidium iodide staining based flow cytometry; assay type: functional
[22] = system: U-937; assay: Increase in DR5 expression in human U937 cells at 10 30 uM after 24 hrs by immunoblotting method; assay type: functional, cell-based
In short: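 HL-60 and U937 cells were treated with increasing concentrations for 24 h. Lysates were immunoblotted for TRAIL, DR4 and DR5.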

[23] = system: U-937; assay: Induction of cell cycle arrest in human U937 cells assessed as accumulation at subG1 phase at 10 uM after 48 hrs by propidium iodide staining based flow cytometry (reference value: 6.7 +/- 0.3%); assay type: functional
[24] = system: HL-60; assay: Induction of cell cycle arrest in human HL60 cells assessed as accumulation at G1 phase at 3 uM after 24 hrs by propidium iodide staining based flow cytometry (reference value: 53 +/- 1.1%); assay type: functional
[25] = system: U-937; assay: Induction of cell cycle arrest in human U937 cells assessed as accumulation at G1 phase at 10 uM after 12 hrs by propidium iodide staining based flow cytometry (reference value: 45.8 +/- 0.8%); assay type: functional
[26] = system: U-937; assay: Induction of cell cycle arrest in human U937 cells assessed as accumulation at G1 phase at 1 uM after 24 hrs by propidium iodide staining based flow cytometry (reference value: 49.8 +/- 1.5%); assay type: functional
[27] = system: U-937; assay: Induction of cell cycle arrest in human U937 cells assessed as accumulation at G1 phase at 3 uM after 24 hrs by propidium iodide staining based flow cytometry (reference value: 49.8 +/- 1.5%); assay type: functional
[28] = system: U-937; assay: Induction of cell cycle arrest in human U937 cells assessed as accumulation at G1 phase at 10 uM after 24 hrs by propidium iodide staining based flow cytometry (reference value: 49.8 +/- 1.5%); assay type: functional

## O=c1c(O)c(-c2ccc(Br)cc2)oc2ccccc12
[1]
  Activity: 15.6%
[2]
  Activity: 15.9%
[3]
  Activity: 21.5%
[4]
  Activity: 24.9%
[5]
  Activity: 18.9%
[6]
  Activity: 22.5%
[7]
  Activity: 20.8%
[8]
  Activity: Active
[9]
  Activity: Active
[10]
  Activity: 6.3%
[11]
  Activity: 8.9%
[12]
  Activity: 3.1%
[13]
  Activity: 19.6%
[14]
  Activity: Active
[15]
  Activity: Active
[16]
  Activity: Active
[17]
  Activity: Active
[18]
  Activity: Active
[19]
  Activity: Active
[20]
  Activity: Active
[21]
  fold change (FC): 2
[22]
  Activity: Active
[23]
  Activity: 45.7%
[24]
  Activity: 50.1%
[25]
  Activity: 47.6%
[26]
  Activity: 47.4%
[27]
  Activity: 42.3%
[28]
  Activity: 40.2%
